An excerpt weighted towards active compounds, which were near 3.7% of everything screened.
KCNQ1 inh: inhibitors of human KCNQ1 channel, primary screen, cell-based, thallium flux, high-throughput. AID 2642, 2010. hit rate 1.3% among 310,000. B-score at 10 µM. CHO-K1 KCNQ1, FluxOR thallium flux fluorescence; hits give high values. Potassium voltage-gated channel subfamily KQT member 1 (Homo sapiens), P51787;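 active = compounds whose thallium flux B-score, printed positive for inhibition, exceeds three library SD while starting fluorescence stays within three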;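 note: channel opened by potassium depolarization with thallium stimulus after 20 min compound exposure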
Target sequence (P51787 whole entry, looked up): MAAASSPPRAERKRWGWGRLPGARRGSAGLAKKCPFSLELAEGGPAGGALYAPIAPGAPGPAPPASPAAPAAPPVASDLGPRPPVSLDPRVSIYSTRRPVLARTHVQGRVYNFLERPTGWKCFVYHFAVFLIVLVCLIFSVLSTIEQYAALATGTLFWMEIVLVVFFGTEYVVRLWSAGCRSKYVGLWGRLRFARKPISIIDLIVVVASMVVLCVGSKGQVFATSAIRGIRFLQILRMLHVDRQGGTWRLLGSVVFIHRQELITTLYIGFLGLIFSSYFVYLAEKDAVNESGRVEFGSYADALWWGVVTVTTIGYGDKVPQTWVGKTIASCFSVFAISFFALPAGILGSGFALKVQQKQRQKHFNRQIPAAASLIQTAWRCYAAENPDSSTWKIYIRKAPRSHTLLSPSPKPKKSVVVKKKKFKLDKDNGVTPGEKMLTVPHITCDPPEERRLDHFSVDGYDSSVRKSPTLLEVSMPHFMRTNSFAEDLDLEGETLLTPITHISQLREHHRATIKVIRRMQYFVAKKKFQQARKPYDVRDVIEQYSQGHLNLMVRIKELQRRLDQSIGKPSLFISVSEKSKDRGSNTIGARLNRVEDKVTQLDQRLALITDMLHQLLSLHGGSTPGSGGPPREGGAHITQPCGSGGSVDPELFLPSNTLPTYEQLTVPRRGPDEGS
Kir21 block: inhibitors of mouse Kir2.1 inward-rectifier potassium channel | Inward rectifier potassium channel 2 (Mus musculus), P35561 | HEK293-Kir2.1, FluxOR thallium flux fluorescence; hits give low values | B-score at 10 µM | hit rate 0.85% among 310,000 | AID 1672, 2009;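 active = fluorescence ratio B-score at or below minus 3 SD of library scores, with starting-brightness B-score within 2 SD, cut at about -4.2 in these data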;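 note: channel flux triggered by added potassium and thallium sulfate stimulus; B-score of peak minus minimum fluorescence over baseline after thallium stimulus; more negative B-score means stronger Kir2.1 block with less thallium influx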
KCNK3 inh: human KCNK3 channel inhibitors, primary screen, CHO cells, FluxOR thallium flux, B-score; B-score at 10 µM; FluxOR fluorescence; hits give low values; hit rate 0.84% among 340,000;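 active = B-score under library mean minus 4 SD, starting fluorescence ratio at most library mean plus 5 SD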;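 note: more negative B-score means stronger inhibition of thallium flux through KCNK3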
KCNQ1 act: potentiators or activators of KCNQ1 channel, primary screen, cell-based, thallium flux, high-throughput; hit rate 0.35% among 310,000; B-score at 10 µM; AID 2648, 2010; CHO-K1 KCNQ1, thallium flux FluxOR fluorescence; hits give high values;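 active = fluorescence ratio B-score, a plate-corrected score, at least three library SD, with initial intensity B-score within 5 SD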
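assay system = CHO-K1 cells stably expressing KCNQ1 | medium = assay buffer, equal DMSO in all wells | timing = 37 °C overnight plating, 90-min dark dye load, 20-min compound pretreatment | measured by = kinetic FluxOR thallium fluorescence, 10-s 1-Hz baseline, 110-s post-stimulus read | measure = fluorescence change relative to baseline, converted to B score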
KCNK9 inh: KCNK9 potassium channel inhibitors, primary screen, HEK293 cells, thallium flux | hit rate 1.2% among 310,000 | Potassium channel subfamily K member 9 (Homo sapiens), Q9NPC2 | B-score at 10 µM | FluxOR thallium flux fluorescence; hits give low values | AID 488922, 2010;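 active = ratio B-score over 3 SD below the library mean, with starting fluorescence within 5 SD of its mean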;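 note: negative B-score means less thallium flux so channel inhibition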
hERG rescue: hERG rescue from dofetilide block, primary screen, cell-based, CHO-hERG, FluxOR thallium flux, dofetilide IC70. Voltage-gated inwardly rectifying potassium channel KCNH2 (Homo sapiens), Q12809. activation (rescue from dofetilide block), less the hit threshold, % at 10 µM. dofetilide IC70 present. hit rate 0.51% among 310,000. AID 1511, 2009;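 active = activation above the mean of controls blocked by dofetilide plus 5 SD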;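 note: thallium influx through hERG after potassium depolarization seen as dye fluorescence rise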
A number is an active result; i = inactive; nt = no result shown.

SMILES | KCNQ1 inh | Kir21 block | KCNK3 inh | KCNQ1 act | KCNK9 inh | hERG rescue
N#CC1=C(N)N(c2ccccc2)C(c2cccc([N+](=O)[O-])c2)C1(C#N)C#N (centres undefined) | i | -9.7 | i | i | i | i
CC(C)c1ccc(NC(=S)N(C)CCc2ccccn2)cc1 | i | i | i | i | i | 29
Clc1ccc(-c2nnc(CSc3nnc(-c4cccs4)n3Cc3ccccc3)o2)cc1 | 8 | i | -8.8 | i | i | i
CCc1cccc(CC)c1C(O)c1cccnc1 (centres undefined) | i | -4.62 | i | i | i | i
CC(C)(C)NCC(=O)N/N=C/c1ccc(OCc2ccccc2)cc1 | i | -4.3 | i | i | i | i
CCc1nc(SCC(=O)c2ccc3c(c2)OCCO3)c2ccccc2n1 | i | i | i | i | i | i
O=C(CSc1nc2ccccc2c(=O)n1-c1ccccc1)c1cccc([N+](=O)[O-])c1 | i | i | i | i | i | i
COc1cc2c(cc1NC(=O)CSc1nnc(COc3ccc(Cl)cc3)n1C)oc1ccccc12 | i | i | i | 11 | i | i
CCOc1ccc(C2C(C#N)=C(N)SC(N)=C2C#N)cc1OC | i | i | nt | i | i | i
COc1ccc(C(C(=O)NC(C)(C)C)N(C(=O)CCC(=O)Nc2cc(C)on2)c2cccc(F)c2)cc1 (centres undefined) | i | i | i | 24 | i | 7.1
COc1ccc(C(C)=O)cc1CSc1nnc(Nc2ccccc2C)s1 | i | -4.31 | i | i | i | i
COc1ccc(CN(C)C(=O)c2ccc(Oc3ccccc3)cc2)cc1F | i | i | i | i | i | i
Cc1c(OCC(=O)NC2CC(C)(C)NC(C)(C)C2)ccc2c1oc(=O)c1ccccc12 | i | i | i | i | i | i
CC(N)=Nc1ccc([N+](=O)[O-])cc1 | i | i | i | i | i | i
O=C(NC1CCSC1=O)C1CC(=O)N(c2ccc(F)cc2)C1 (centres undefined) | i | i | i | i | i | i
O=c1[nH]c(C2CC2)nc2sc3c(c12)CCCC3 | i | i | i | i | i | i
O=S(=O)(C/C(=C/CO)S(=O)(=O)c1ccccc1)c1ccccc1 | 6 | i | i | i | i | i
S=C(NCCC(c1ccccc1)c1ccccc1)Nc1ccccc1Cl | 12 | i | i | i | i | i
Cc1ccc(C)c(NC(=S)NC23CN4CN(CN(C4)C2)C3)c1 | i | i | i | i | i | i
Cn1c(NNC(=O)C(c2ccccc2)c2ccccc2)cc(=O)n(C)c1=O | i | i | i | i | i | 4.9
CCCN1CCc2c(sc(NC(=S)NC(=O)c3ccccc3)c2C#N)C1 | i | i | i | i | i | i
CCCn1c(O)c(N=NC(=O)c2ccco2)c2ccccc21 | i | i | i | i | i | 60
O=C(CSCSCC(=O)Nc1ccc2c(c1)OCO2)Nc1ccc2c(c1)OCO2 | i | i | i | i | i | 5.0
CCN(c1cccc2ccccc12)S(=O)(=O)c1ccc(Cl)nc1 | i | i | i | i | i | i
O=C(CSc1nnc(C2CC2)n1C1CC1)c1ccccc1F | nt | nt | i | nt | nt | nt
SMILES | KCNQ1 inh | Kir21 block | KCNK3 inh | KCNQ1 act | KCNK9 inh | hERG rescue
COc1cc(/C=N/NC(=O)Cn2cnc3c2c(=O)n(C)c(=O)n3C)ccc1O | i | i | i | i | i | i
Cc1ccc(Cn2c(O)c(N=NC(=S)Nc3ccccc3F)c3cc(S(=O)(=O)N4CCOCC4)ccc32)cc1 | i | i | i | i | i | 5.7
CCC(C)/C(C)=N/NC(=O)c1ccccc1OCCOc1ccccc1 (centres undefined) | i | i | i | i | i | i
O=C(Cc1ccccc1)NC1CCN(C(=O)c2ccc([N+](=O)[O-])cc2)CC1 | i | i | i | i | i | i
FC(F)(F)c1ccc(Cl)c(N/N=C/c2ccc(N3CCOCC3)s2)c1 | i | i | i | i | -6.94 | i
O=[N+]([O-])c1ccccc1Sc1nccn1Cc1ccccc1 | i | -4.93 | i | i | i | i

High-throughput results (PubChem BioAssay)
